Laboratory results from ChEMBL document CHEMBL4033643, “Synthesis and in vitro antitumour activity of crassalactone D, its stereoisomers and novel cinnamic ester derivatives” (Eur J Med Chem, 2017).
Activity calls are given as the source filed them. The calls are words filed in the database; no cut-off is given here.

Key:
[1] = system: K562; assay: Induction of apoptosis in human K562 cells assessed as specific necrosis by Annexin V-FITC/propidium iodide staining based flow cytometry; assay type: functional; set-up: concentration or dose not given beside the values
[2] = system: K562; assay: Induction of apoptosis in human K562 cells assessed as total necrotic cells by Annexin V-FITC/propidium iodide staining based flow cytometry (reference value: 0.23%); assay type: functional
[3] = system: K562; assay: Induction of apoptosis in human K562 cells assessed as decrease in Bcl-2 expression level by Western blot analysis; assay type: functional, cell-based
How it was run: (§1)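 Western blot of treated K562 cells for Bcl-2, Bax, activated caspase 3 and cleaved PARP (85 kDa fragment). Blots developed by ECL, with band expression quantified by densitometry against an untreated control sample.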

[4] = system: K562; assay: Induction of apoptosis in human K562 cells assessed as increase in Bax expression level by Western blot analysis; assay type: functional, cell-based; how it was run: as §1
[5] = system: K562; assay: Induction of apoptosis in human K562 cells assessed as gated late apoptotic cells by Annexin V-FITC/propidium iodide staining based flow cytometry (reference value: 0.88%); assay type: functional
[6] = system: Jurkat; assay: Cytotoxicity against human Jurkat cells assessed as reduction in cell viability after 72 hrs by MTT assay; assay type: functional, cell-based
[7] = system: K562; assay: Induction of apoptosis in human K562 cells assessed as total viable cells by Annexin V-FITC/propidium iodide staining based flow cytometry (reference value: 92.45%); assay type: functional
[8] = system: K562; assay: Cell cycle arrest in human K562 cells assessed as total cell levels at M4 phase at IC50 after 72 hrs by propidium iodide staining based flow cytometry (reference value: 0.50%); assay type: functional
[9] = system: K562; assay: Cell cycle arrest in human K562 cells assessed as accumulation at S phase at IC50 after 72 hrs by propidium iodide staining based flow cytometry (reference value: 41.03%); assay type: functional
[10] = system: MDA-MB-231; assay: Cytotoxicity against human MDA-MB-231 cells assessed as reduction in cell viability after 72 hrs by MTT assay; assay type: functional, cell-based; conditions: MDA-MB-231, 72 h
[11] = system: K562; assay: Induction of apoptosis in human K562 cells assessed as total late apoptotic cells by Annexin V-FITC/propidium iodide staining based flow cytometry (reference value: 0.77%); assay type: functional
[12] = system: K562; assay: Cytotoxicity against human K562 cells assessed as reduction in cell viability after 72 hrs by MTT assay; assay type: functional, cell-based; conditions: K562, 72 h
[13] = system: K562; assay: Induction of apoptosis in human K562 cells assessed as gated necrotic cells by Annexin V-FITC/propidium iodide staining based flow cytometry (reference value: 0.24%); assay type: functional
[14] = system: A549; assay: Cytotoxicity against human A549 cells assessed as reduction in cell viability after 72 hrs by MTT assay; assay type: functional, cell-based; conditions: A549, 72 h
[15] = system: HeLa; assay: Cytotoxicity against human HeLa cells assessed as reduction in cell viability after 72 hrs by MTT assay; assay type: functional, cell-based
[16] = system: Raji; assay: Cytotoxicity against human Raji cells assessed as reduction in cell viability after 72 hrs by MTT assay; assay type: functional, cell-based
[17] = system: K562; assay: Induction of apoptosis in human K562 cells assessed as gated viable cells by Annexin V-FITC/propidium iodide staining based flow cytometry (reference value: 95.78%); assay type: functional
[18] = system: HL-60; assay: Cytotoxicity against human HL60 cells assessed as reduction in cell viability after 72 hrs by MTT assay; assay type: functional, cell-based; conditions: HL-60, 72 h
[19] = system: K562; assay: Cell cycle arrest in human K562 cells assessed as accumulation at G0/G1 phase at IC50 after 72 hrs by propidium iodide staining based flow cytometry (reference value: 38.48%); assay type: functional
[20] = system: MRC5; assay: Cytotoxicity against human MRC5 cells assessed as reduction in cell viability after 72 hrs by MTT assay; assay type: cell-based; conditions: MRC5, 72 h
[21] = system: K562; assay: Induction of apoptosis in human K562 cells assessed as gated early apoptotic cells by Annexin V-FITC/propidium iodide staining based flow cytometry (reference value: 3.18%); assay type: functional
[22] = system: K562; assay: Induction of apoptosis in human K562 cells assessed as specific apoptosis by Annexin V-FITC/propidium iodide staining based flow cytometry; assay type: functional; set-up: concentration or dose not given beside the values
[23] = system: K562; assay: Cell cycle arrest in human K562 cells assessed as accumulation at G2/M phase at IC50 after 72 hrs by propidium iodide staining based flow cytometry (reference value: 19.01%); assay type: functional
[24] = system: K562; assay: Cell cycle arrest in human K562 cells assessed as total cell levels at G0/G1 phase at IC50 after 72 hrs by propidium iodide staining based flow cytometry (reference value: 39.97%); assay type: functional
[25] = system: K562; assay: Cell cycle arrest in human K562 cells assessed as total cell levels at G2/M phase at IC50 after 72 hrs by propidium iodide staining based flow cytometry (reference value: 14.31%); assay type: functional
[26] = system: K562; assay: Induction of apoptosis in human K562 cells assessed as total early apoptotic cells by Annexin V-FITC/propidium iodide staining based flow cytometry (reference value: 3.07%); assay type: functional
[27] = system: K562; assay: Cell cycle arrest in human K562 cells assessed as total cell levels at S phase at IC50 after 72 hrs by propidium iodide staining based flow cytometry (reference value: 36.49%); assay type: functional
[28] = system: K562; assay: Cell cycle arrest in human K562 cells assessed as accumulation at sub G1 phase at IC50 after 72 hrs by propidium iodide staining based flow cytometry (reference value: 1.48%); assay type: functional
[29] = system: MCF7; assay: Cytotoxicity against human MCF7 cells assessed as reduction in cell viability after 72 hrs by MTT assay; assay type: functional, cell-based; conditions: MCF7, 72 h

Structure (SMILES) | Activity [1] | Activity [2] | Activity [3] | Activity [4] | Activity [5] | IC50 [6] | Activity [7] | Activity [8] | Activity [9] | IC50 [10] | Activity [11] | IC50 [12] | Activity [13] | IC50 [14] | IC50 [15] | IC50 [16] | Activity [17] | IC50 [18] | Activity [19] | IC50 [20] | also measured
COc1ccc(/C=C/C(=O)O[C@H]2C[C@]3(C=CC(=O)O3)O[C@H]2c2ccccc2)cc1 | 3.76% | 0.36% | inactive | Active | 0.78% | 14.2 µM | 91.39% | 3.06% | 27.14% | 2.64 µM | 0.76% | 12.8 µM | 0.37% | 1.58 µM | 12.8 µM | 8.69 µM | 93.46% | 8.67 µM | 41.6% | > 100 µM | Activity [21]: 5.39%; Activity [22]: 2.28%; Activity [23]: 27.85%; Activity [24]: 37.38%; Activity [25]: 25.02%; Activity [26]: 5.27%; Activity [27]: 24.97%; Activity [28]: 3.41%; IC50 [29]: 11.2 µM
O=C1C=C[C@]2(C[C@H](OC(=O)/C=C/c3ccc(F)cc3)[C@@H](c3ccccc3)O2)O1 | 3.28% | 0.78% | inactive | Active | 1.85% | 15.6 µM | 81.7% | 1.87% | 28.31% | > 100 µM | 1.73% | 8.45 µM | 0.83% | > 100 µM | 6.12 µM | 34.1 µM | 87.45% | 24.1 µM | 40.27% | > 100 µM | Activity [21]: 9.86%; Activity [22]: 8.05%; Activity [23]: 29.4%; Activity [24]: 37.36%; Activity [25]: 27.34%; Activity [26]: 9.21%; Activity [27]: 26.82%; Activity [28]: 2.02%; IC50 [29]: 9.65 µM
O=C1C=C[C@]2(C[C@H](OC(=O)/C=C/c3ccccc3)[C@@H](c3ccccc3)O2)O1 | 4.06% | 0.05% | Active | Active | 4.92% | 0.21 µM | 3.9% | 25.37% | 31.55% | 5.45 µM | 3.27% | 20.7 µM | 0.09% | 14.6 µM | 1.15 µM | 6.68 µM | 15.88% | 10 µM | 16.04% | > 100 µM | Activity [21]: 79.11%; Activity [22]: 83.35%; Activity [23]: 23.78%; Activity [24]: 14.21%; Activity [25]: 21.08%; Activity [26]: 59.12%; Activity [27]: 28.7%; Activity [28]: 28.63%; IC50 [29]: 1.65 µM
